In general, inhibition refers to the change of the read-out against control, counted positive when it falls.

Results on 13 molecules are retold here after PubChem BioAssay.

Activity calls are given as the source filed them.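 How the source made its calls, unless noted: active means inhibition at or above 50% relative to wild type and mutant plate controls; inactive means inhibition below 50%.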

The nature of experiment [1]: inhibitors of TNFa-induced NFkB p65 translocation, primary screen, imaging, HUVEC, MLSMR starter and 10KST1 sets (AID 438;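 active means inhibition above 20% together with a positive visual image hit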;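 further: compound added about 3h40 before a 20 min TNFalpha stimulation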;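 on inhibition: signal is the nuclear over cytoplasmic p65 intensity ratio per well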). The settings on record: HUVEC TNFa-induced p65 nuclear translocation; cell count: measured here: nuclei count (cytotoxicity indicator), at 2.08 µM; inhibition: at 2 µM, stronger effect = higher value, 0% TNFa-plus-vehicle, 100% no-TNFa wells.
A short description of experiment [2]: endothelial E-selectin expression blockers – imaging, HUVEC, immunofluorescence, MLSMR starter and 10KST1 sets, primary screen (AID 487;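 active means visually confirmed hit in the image check and inhibition above 20%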;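 on inhibition: signal is fraction of cell area covered by stained E-selectin grains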;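 on nuclei count: 100% = median nuclei count of all wells on the same plate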). The settings on record: HUVEC TNFalpha-induced E-selectin immunofluorescence imaging, at 2 µM; inhibition: stronger effect = higher value; nuclei count: measured here: cell number, toxicity.
Experiment [3] in a line: Primary imaging screen for DUSP6 inhibitors that restore phospho-Erk in transfected HeLa cells, chemical complementation (AID 609;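 active means compounds giving at least 50% inhibition in the cell-based MKP-3 phosphatase rescue imaging test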;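 on inhibition: phospho-Erk level distribution per well compared with pooled transfected vehicle control wells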). To be noted: HeLa MKP-3 transfected, phospho-Erk imaging KS statistic, at 10 µM, cells stimulated with TPA for 15 min.
The target of experiment [4] is Dual specificity protein phosphatase 6 (Homo sapiens) (UniProt Q16828). The description is as above. The settings on record: HeLa MKP-3 transfected, phospho-Erk imaging KS statistic; at 10 µM; stronger effect = higher value; cells stimulated with TPA for 15 min.
Chain of Dual specificity protein phosphatase 6 (Homo sapiens) (Q16828 whole entry, looked up): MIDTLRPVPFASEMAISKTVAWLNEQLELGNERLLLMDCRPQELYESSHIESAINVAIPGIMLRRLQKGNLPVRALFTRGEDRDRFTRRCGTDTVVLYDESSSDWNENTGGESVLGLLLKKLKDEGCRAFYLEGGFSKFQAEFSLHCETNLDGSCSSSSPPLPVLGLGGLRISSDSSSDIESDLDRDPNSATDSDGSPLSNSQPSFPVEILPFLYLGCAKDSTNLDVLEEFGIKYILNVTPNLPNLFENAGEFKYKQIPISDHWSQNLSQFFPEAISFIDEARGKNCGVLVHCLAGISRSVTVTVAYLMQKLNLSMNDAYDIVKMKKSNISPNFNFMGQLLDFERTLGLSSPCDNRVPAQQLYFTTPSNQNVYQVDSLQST
Experiment [5] deals with Voltage-gated potassium channel subunit beta-2 (Rattus norvegicus) (UniProt P62483). The experiment is described as follows: inhibitors of rat Kvbeta2 reductase activity – biochemical, NADPH fluorescence, primary screen (AID 622;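 active means fluorescence slope higher than the sample average by over 3 SD, cut at about -0.22 in these data, passing the limit was not always enough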;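 further: slope of raw intensity against log time taken from 70 to 1610 s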). The settings on record: recombinant KvBeta, 4-cyanobenzaldehyde reduction, at 10 µM, stronger effect = higher value.
Chain of Voltage-gated potassium channel subunit beta-2 (Rattus norvegicus) (P62483 whole entry, looked up): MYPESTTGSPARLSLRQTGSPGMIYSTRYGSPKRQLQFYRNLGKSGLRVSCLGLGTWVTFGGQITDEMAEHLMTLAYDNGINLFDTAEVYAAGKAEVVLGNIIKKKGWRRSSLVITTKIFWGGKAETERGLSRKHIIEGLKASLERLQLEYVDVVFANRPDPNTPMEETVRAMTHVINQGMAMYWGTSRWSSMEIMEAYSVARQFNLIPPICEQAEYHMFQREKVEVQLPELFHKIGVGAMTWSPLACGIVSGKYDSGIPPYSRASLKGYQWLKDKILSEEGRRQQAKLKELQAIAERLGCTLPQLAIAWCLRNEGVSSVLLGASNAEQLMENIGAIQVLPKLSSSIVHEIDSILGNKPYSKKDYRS
Experiment [6] shares this target. As to the kind of experiment: enhancers of rat Kvbeta2 NADPH turnover – biochemical, NADPH fluorescence, primary screen (AID 623;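 active means NADPH fluorescence slope more negative than the mean of all samples by about 3 SD, 99.7% confidence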;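 further: fluorescence intensity change per second fitted from 20 to 320 s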). To be noted: Recombinant KvBeta, NADPH fluorescence decrease slope, 10 min; at 10 µM; stronger effect = lower value.
In experiment [7] the target is Muscarinic acetylcholine receptor M4 (Homo sapiens) (UniProt P08173). As to the kind of experiment: M4-linked GIRK flux change, two-sided – cell-based, HEK293 M4/GIRK, thallium flux, BTC-AM, M4 allosteric agonist project, primary screen (AID 625;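 active means fluorescence slope after compound addition differing from the mean of all tested samples at 99.7% confidence, mostly higher but some lower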;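 further: thallium influx through GIRK channels coupled to M4 in HEK293 cells with BTC-AM dye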). To be noted: at 10 µM, actives lie on both sides. Put shortly:
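Assay system: HEK293 cells with M4 receptor and GIRK channels / Controls: carbachol and DMSO controls / Schedule: 1 h dye loading, 2 min kinetic read / Technique: kinetic fluorescence with BTC-AM dye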

A short description of experiment [8]: inhibitors of larval lipid processing in zebrafish, primary screen, whole organism, PED6 fluorescence, gall bladder and intestine (AID 686;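 active means a full or partial loss of lipid-probe fluorescence in the fish gall bladder, intestine or both, judged by eye; inactive means no fluorescence loss, or compound toxic to the fish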;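 further: larvae 5 to 7 days old with five fish per well; signal comes from phospholipase A2 cleavage of quenched PED6 carried via bile; overnight exposure to compound and PED6 before scoring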). The settings on record: Zebrafish larvae PED6 lipid processing, fluorescence scoring; screened at 20 µM (by protocol). Put shortly:
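Doses: 20 µM single dose. Test system: live zebrafish larvae aged 5-7 days, whole organism. Quantity: five larvae per well. Measured by: By-eye fluorescence microscopy. Reagent: ingested quenched lipid PED6 at 100 nM. Read-out: visual per-well fluorescence inhibition score. Times: overnight exposure of larvae to compound plus PED6.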

A short description of experiment [9]: loss of swimming-algae plug formation – whole organism, Chlamydomonas reinhardtii, WT vs cilia-less mutant, absorbance, 96-well, primary screen (AID 463189).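 Further: 0% = wild type cc124 cells in DMSO and 100% = ciliumless bld1 mutant cells.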 The settings on record: Chlamydomonas reinhardtii gravitaxis, OD600 absorbance, 2 days; at 10 µM; stronger effect = higher value.
Setting [10] is: measured here: cell density z-score.
Setting [11] is: measured here: nuclear c-Myc green intensity z-score.
The mark [12] stands for this setting: measured here: nuclear pErk red intensity z-score, stronger effect = higher value.

Chain of Muscarinic acetylcholine receptor M4 (Homo sapiens) (P08173 whole entry, looked up): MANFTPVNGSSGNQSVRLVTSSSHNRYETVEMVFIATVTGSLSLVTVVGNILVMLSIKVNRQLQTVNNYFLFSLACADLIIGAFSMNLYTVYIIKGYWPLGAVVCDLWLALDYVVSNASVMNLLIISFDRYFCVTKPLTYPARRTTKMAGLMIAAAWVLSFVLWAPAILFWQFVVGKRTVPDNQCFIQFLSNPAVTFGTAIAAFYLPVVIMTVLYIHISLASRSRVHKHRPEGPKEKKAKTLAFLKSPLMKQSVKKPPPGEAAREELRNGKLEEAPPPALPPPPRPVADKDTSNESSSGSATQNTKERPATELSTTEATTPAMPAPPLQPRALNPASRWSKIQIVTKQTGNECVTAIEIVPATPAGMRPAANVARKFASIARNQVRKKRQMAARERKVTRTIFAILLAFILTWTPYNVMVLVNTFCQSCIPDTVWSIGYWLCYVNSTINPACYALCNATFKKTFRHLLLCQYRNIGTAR

Turning to `COc1ccc2c(c1)c(C(=O)CN1CCOCC1)c(C)n2C`, the cell count in experiment [1] came to 628. Further, the inhibition in experiment [1] is 0.5% (inactive); in [2], 57.3% (inactive); in experiment [4], 17.8% (inactive); in [9], 27.4% (inactive). This molecule also gave a nuclei count in [2] of 85.8%. Besides, the z-score is -0.409 in [3] (setting [10]), -0.95 in experiment [3] (setting [11]) and 1.79 in experiment [3] (setting [12]). For the same molecule, the results for the fluorescence slope in experiment [5] and in experiment [7] were -0.48 (inactive) and 0.00679 (inactive), respectively. For the same molecule, the NADPH fluorescence slope in experiment [6] was -5.6e-05 (inactive). The outcome in [8] is “active; weak signal in gallbladder and intestine”.
In the case of `CC1(C)C2CCC1(C)C(NC(=O)CCN1CCCCC1)C2` (centres undefined), the cell count in experiment [1] worked out at 570. Besides, the inhibition in experiment [1] was -3.7% (inactive); in experiment [2], -89.2% (inactive); in [4] it was 5.95% (inactive); in experiment [9] it was 55.5% (active). In experiment [2], the nuclei count turned out to be 163%. Besides, the z-score amounted to 0.233 in experiment [3] (setting [10]), 1.96 in experiment [3] (setting [11]) and 0.463 in experiment [3] (setting [12]). The fluorescence slope in experiment [5] was -0.4 (inactive); in experiment [7] it was 0.00508 (inactive). In addition, the NADPH fluorescence slope in experiment [6] was -4.2e-05 (inactive). Besides, the molecule was classed as inactive in experiment [8].
As for `CCCCN1C(=O)C(O)=C(C(C)=O)C1c1ccc(OC)cc1OC` (centres undefined), in [1], the cell count came out at 479. Besides, the inhibition in [1] is -4.2% (inactive); in experiment [2] it was -323% (inactive); in experiment [4], -7.28% (inactive); in experiment [9], -3.96% (inactive). Further, the nuclei count in experiment [2] stood at 189%. Besides, the z-score in [3] (setting [10]) is 0.403; in [3] (setting [11]), -0.372; in experiment [3] (setting [12]) it was 1.98. Besides, the fluorescence slope in experiment [5] was -0.464 (inactive); in experiment [7], 0.00466 (inactive). Also, the NADPH fluorescence slope in experiment [6] was -4.3e-05 (inactive). Moreover, the call in experiment [8] was inactive.
Regarding `CCCOc1ccccc1C(=O)NCCCC(=O)O`, in experiment [1], the cell count was determined as 697. Moreover, the inhibition in [1] was 10.3% (inactive); in [2], -31.2% (inactive); in experiment [4], 1.63% (inactive); in experiment [9], 23.9% (inactive). Further, the nuclei count in [2] was 137%. Besides, the figures for the z-score in experiment [3] (setting [10]), in experiment [3] (setting [11]) and in experiment [3] (setting [12]) were 0.264, 0.35 and -1.68, respectively. In addition, the fluorescence slope in [5] is -0.447 (inactive); in experiment [7], 0.00573 (inactive). Further, the NADPH fluorescence slope in [6] is -6.8e-05 (inactive). Moreover, in [8], the molecule was called inactive.
Turning to `NC(=O)CSc1nnc2n(-c3ccccc3)c(=O)c3c4c(sc3n12)CCCCC4`, in experiment [1], the cell count worked out at 376. Moreover, the inhibition was -1.4% (inactive) in [1], -45.3% (inactive) in [2], -2.59% (inactive) in experiment [4] and 7.56% (inactive) in experiment [9]. In addition, in experiment [2], the nuclei count is 193%. Further, the z-score in [3] (setting [10]) was -0.963; in experiment [3] (setting [11]), 1.04; in experiment [3] (setting [12]), 0.285. The results for the fluorescence slope in [5] and in [7] were -0.51 (inactive) and 0.00448 (inactive), respectively. In addition, the NADPH fluorescence slope in experiment [6] was -0.000119 (inactive). Besides, the result in experiment [8] was inactive.
For the molecule `Cc1cc(C)n(C2CCCCC2OC(=O)c2ccccc2)n1` (centres undefined), the cell count in experiment [1] was found to be 526. Moreover, the inhibition is -10% (inactive) in experiment [1], -95% (inactive) in [2], 9.91% (inactive) in experiment [4] and -9.73% (inactive) in experiment [9]. The same molecule displayed a nuclei count in experiment [2] of 129%. The z-score is -0.506 in experiment [3] (setting [10]), 0.334 in experiment [3] (setting [11]) and -1.55 in experiment [3] (setting [12]). The fluorescence slope in experiment [5] is -0.381 (inactive); in experiment [7], 0.00464 (inactive). Further, the NADPH fluorescence slope in experiment [6] is 2e-06 (inactive). In experiment [8], the result was inactive.
For `CC1(C(=O)CSc2ncn[nH]2)CCC(=O)O1` (centres undefined), the cell count in experiment [1] is 643. Further, the inhibition in [1] is 19.2% (inactive); in [2] it was 21.4% (inactive); in [4], 7.21% (inactive); in experiment [9], 29.1% (inactive). The molecule further had a nuclei count in [2] of 93.2%. The z-score in [3] (setting [10]) is -1.6; in experiment [3] (setting [11]), 1.61; in [3] (setting [12]) it was 0.596. Besides, the figures for the fluorescence slope in [5] and in experiment [7] were -0.544 (inactive) and 0.00624 (inactive), respectively. Further, the NADPH fluorescence slope in experiment [6] is -5.7e-05 (inactive). In addition, in experiment [8], the molecule was classed as inactive.
In the case of `CC(NC(=O)Nc1ccc(O)cc1)(C(F)(F)F)C(F)(F)F`, the cell count in [1] turned out to be 709. The inhibition is -15.9% (inactive) in experiment [1], -16.4% (inactive) in experiment [2], -3.95% (inactive) in experiment [4] and 0.534% (inactive) in [9]. Besides, the nuclei count in [2] was found to be 151%. Besides, the z-score in experiment [3] (setting [10]) is -0.386; in experiment [3] (setting [11]), 1.06; in experiment [3] (setting [12]) it was 0.803. The results for the fluorescence slope in experiment [5] and in experiment [7] were -0.461 (inactive) and 0.00553 (inactive), respectively. Further, the NADPH fluorescence slope in [6] is -4.3e-05 (inactive). The molecule was classed as inactive in experiment [8].
For `COc1ccc(C2NC3=C(CCC3)C3(C#N)C(OC)(OC)N=C(N)C23C#N)cc1` (centres undefined), the cell count in experiment [1] turned out to be 535. The inhibition in [1] was -13.1% (inactive); in experiment [2] it was -35.8% (inactive); in experiment [4], 1.42% (inactive); in [9], 30.4% (inactive). This molecule showed a nuclei count in experiment [2] of 134%. In addition, the z-score in experiment [3] (setting [10]) is -0.336; in experiment [3] (setting [11]), 0.913; in experiment [3] (setting [12]) it was 0.179. The fluorescence slope in [5] is -0.438 (inactive); in experiment [7], 0.0052 (inactive). The NADPH fluorescence slope in experiment [6] is -3.3e-05 (inactive). In experiment [8], the molecule was called inactive.
In the case of `CC(C(=O)N(C)C)N(C#N)c1nc(N(C)C)nc(N(C)C)n1` (centres undefined), the cell count in experiment [1] came out at 606. Besides, the inhibition in experiment [1] is 7.4% (inactive); in [2], 7.8% (inactive); in experiment [4], 7.21% (inactive); in experiment [9], 26.6% (inactive). This molecule also came in with a nuclei count in experiment [2] of 80.9%. The z-score is -1.86 in experiment [3] (setting [10]), 1.62 in experiment [3] (setting [11]) and 0.8 in [3] (setting [12]). Moreover, the fluorescence slope is -0.506 (inactive) in [5] and 0.00543 (inactive) in experiment [7]. In experiment [6], the NADPH fluorescence slope was -5.1e-05 (inactive). Also, in experiment [8], the call was inactive.
As for `COc1ccc(C2C=C(c3ccc(C)cc3)Nc3ncnn32)cc1` (centres undefined), in experiment [1], the cell count stood at 538. Further, the inhibition is 0.8% (inactive) in experiment [1], 22.6% (inactive) in experiment [2], -3.97% (inactive) in [4] and 2.98% (inactive) in [9]. In experiment [2], this molecule yielded a nuclei count of 156%. The z-score in [3] (setting [10]) was -1.85; in experiment [3] (setting [11]), 1.16; in experiment [3] (setting [12]), 0.377. Further, the results for the fluorescence slope in experiment [5] and in experiment [7] were -0.0165 (inactive) and 0.00462 (inactive), respectively. Also, the NADPH fluorescence slope in experiment [6] was -1.6e-05 (inactive). Also, the call in [8] was inactive.
For the molecule `O=C1C(=O)N(Cc2cccnc2)C(c2ccccn2)/C1=C(/O)c1ccc(F)cc1` (centres undefined), in [1], the cell count was 327. For the same molecule, the inhibition in experiment [1] was -1.1% (inactive); in experiment [2] it was -58.9% (inactive); in experiment [4], -0.624% (inactive); in [9] it was -9.85% (inactive). Besides, in [2], the nuclei count was determined as 98%. Besides, the z-score in [3] (setting [10]) is 1.24; in [3] (setting [11]) it was 1.4; in experiment [3] (setting [12]), -0.331. Moreover, the fluorescence slope in experiment [5] is -0.462 (inactive); in experiment [7], 0.00549 (inactive). Moreover, the NADPH fluorescence slope in experiment [6] is -3.7e-05 (inactive). For the same molecule, the molecule was classed as inactive in experiment [8].
With `COc1ccc(C(=O)OC(C)CN2CCN(C)CC2)cc1OC` (centres undefined), in [1], the cell count came to 386. Besides, the inhibition was 2.6% (inactive) in experiment [1], -35.7% (inactive) in experiment [2], -11% (inactive) in experiment [4] and 21.4% (inactive) in [9]. The nuclei count in experiment [2] came to 154%. The values for the z-score in [3] (setting [10]), in experiment [3] (setting [11]) and in experiment [3] (setting [12]) were -1.91, 0.605 and 1.37, respectively. For the same molecule, the fluorescence slope in experiment [5] was -0.446 (inactive); in experiment [7], 0.00501 (inactive). The NADPH fluorescence slope in experiment [6] is -9.4e-05 (inactive). Besides, in experiment [8], the molecule was called inactive.
